Source: ChEMBL document CHEMBL4219038, “1-Thiazol-2-yl-N-3-methyl-1H-pyrozole-5-carboxylic acid derivatives as antitumor agents” (Bioorg Med Chem Lett, 2017)
The source made the active and inactive calls. No cut-off for these calls is given here.

Assays:
Daudi = assay: Antiproliferative activity against human Daudi cells; type: functional, cell-based
[1] = AUC (0 to infinity) in iv dosed mouse; type: ADME, organism-based; set-up: time infinity, route intravenous; conditions: in vivo
[2] = Clearance in iv dosed mouse; type: ADME, organism-based; conditions: in vivo
[3] = MRT in mouse at 2.5 mg/kg, po; type: ADME, organism-based; conditions: in vivo
Mus musculus [4] = assay: Toxicity in J:Nu mouse assessed as organ damage at 30 mg/kg, po qd for 7 days followed by 90 mg/kg, po qd for 5 days from day 8 to 13 measured 48 hrs after post last dose by pathology analysis; type: organism-based; conditions: in vivo
Procedure, shortened: (§1)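 In J:Nu female mice (N = 4 per group), dosing was oral once daily at 30 or 60 mg/kg in 5% NMP/10% PEG-400/15% Solutol/70% D5W for 7 days. Doses were then raised to 90 or 120 mg/kg respectively on days 8–13. Clinical signs and body weights were recorded daily. Gross pathology, with spleen and liver weights, was done 48 h after the last dose.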

Mus musculus [5] = assay: Ratio of AUC (0 to infinity) in mouse at 2.5 mg/kg, po to Cmax in mouse at 50 mg/kg, po; type: ADME, organism-based; conditions: in vivo
Mus musculus [6] = assay: Toxicity in J:Nu mouse assessed as induction of changes in critical clinical parameters at 60 mg/kg, po qd for 7 days followed by 120 mg/kg, po qd for 5 days from day 8 to 13; type: organism-based; conditions: in vivo; procedure, shortened: as §1
[7] = Plasma concentration (7 hrs) in J:Nu mouse at 60 mg/kg, po qd for 7 days measured on day 5; type: ADME, organism-based
Procedure, shortened: (§2)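 J:Nu female mice, N = 4 per group, dosed orally once daily at 10, 30 or 60 mg/kg in 5% NMP, 10% PEG-400, 15% Solutol, 70% D5W. Blood was sampled every other day, alternating Cmax and predose draws. Plasma concentration was taken 7 h after dosing.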

Mus musculus [8] = assay: Ratio of AUC (0 to infinity) in mouse at 2.5 mg/kg, po to Cmax in mouse at 100 mg/kg, po; type: ADME, organism-based; conditions: in vivo
[9] = Protein binding in mouse plasma; type: ADME, cell-free; conditions: read-out: PPB (converted)
[10] = Dose normalized Cmax in J:Nu mouse plasma at 60 mg/kg, po qd for 7 days followed by 120 mg/kg, po qd for 5 days from day 8 to 13; type: ADME, organism-based; conditions: in vivo
Procedure, shortened: (§3)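 J:Nu female mice, N = 4 per group, dosed orally once daily at 10, 30 or 60 mpk in 5% NMP, 10% PEG-400, 15% Solutol, 70% D5W. The 30 and 60 mpk groups were raised to 90 and 120 mpk from day 8 to 13.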

BJAB = assay: Antiproliferative activity against human BJAB cells after 4 days; type: functional, cell-based; conditions: Homo sapiens, BJAB, 96 h; read-out: EC50
[11] = AUC (0 to infinity) in J:Nu mouse plasma at 10 mg/kg, po qd for 7 days; type: ADME, organism-based; set-up: dose 10 mg/kg, route oral, time infinity; procedure, shortened: as §3
A2780 = assay: Antiproliferative activity against human A2780 cells; type: functional, cell-based
[12] = Plasma concentration (7 hrs) in J:Nu mouse at 30 mg/kg, po qd for 7 days measured on day 1; type: ADME, organism-based; procedure, shortened: as §2
NCI-H460 = assay: Antiproliferative activity against human NCI-H460 cells; type: functional, cell-based
MIA PaCa-2 = assay: Antiproliferative activity against human MIAPaCa2 cells; type: functional, cell-based
Mus musculus [13] = assay: Toxicity in J:Nu mouse assessed as induction of changes in critical clinical parameters at 30 mg/kg, po qd for 7 days followed by 90 mg/kg, po qd for 5 days from day 8 to 13; type: organism-based; conditions: in vivo; procedure, shortened: as §1
Mus musculus [14] = assay: Ratio of Cmax in mouse at 2.5 mg/kg, po to Cmax in mouse at 100 mg/kg, po; type: ADME, organism-based; conditions: in vivo
[15] = Cmax in mouse at 100 mg/kg; type: ADME, organism-based; set-up: dose 100 mg/kg; conditions: in vivo
HCT-116 = assay: Induction of quiescence in human HCT116 cells by high content cell imaging studies; type: functional, cell-based
[16] = Dose normalized Cmax in J:Nu mouse plasma at 30 mg/kg, po qd for 7 days followed by 90 mg/kg, po qd for 5 days from day 8 to 13; type: ADME, organism-based; conditions: in vivo; procedure, shortened: as §3
[17] = Dose normalized AUC (0 to infinity) in J:Nu mouse plasma at 60 mg/kg, po qd for 7 days followed by 120 mg/kg, po qd for 5 days from day 8 to 13; type: ADME, organism-based; conditions: in vivo; procedure, shortened: as §3
[18] = Plasma concentration (7 hrs) in J:Nu mouse at 30 mg/kg, po qd for 7 days measured on day 5; type: ADME, organism-based; procedure, shortened: as §2
Mus musculus [19] = assay: Ratio of AUC (0 to infinity) in mouse at 2.5 mg/kg, po to Cmax in mouse at 10 mg/kg, po; type: ADME, organism-based; conditions: in vivo
[20] = Cmax in po dosed mouse; type: ADME, organism-based; set-up: route oral; conditions: in vivo
Jurkat = assay: Antiproliferative activity against human Jurkat cells; type: functional, cell-based
[21] = Toxicity in J:Nu mouse assessed as maximum tolerated dose at 10 to 120 mg/kg, po qd for 13 days; type: organism-based; conditions: in vivo
[22] = Oral bioavailability in mouse; type: ADME, organism-based; conditions: in vivo

SMILES: Cc1nn(-c2nc(-c3ccc(Cl)c(Cl)c3)c(SC(C)C)s2)c(C(=O)O)c1-c1cc(Cl)cc(Cl)c1
- IC50 (Daudi): 380 nM
- AUC(0-inf) [1]: 10.7 µg·h/mL
- clearance [2]: 0.8 mL/min/kg
- MRT [3]: 15.1 h
- Activity (Mus musculus [4]): Non-Toxic
- Ratio (Mus musculus [5]): 8.7
- Activity (Mus musculus [6]): Non-Toxic
- concentration at 7 h [7]: 79.8 µg/mL
- Ratio (Mus musculus [8]): 1.4
- fraction unbound [9]: 0.008
- Cmax/dose [10]: 1.0665 µg/mL
- EC50 (BJAB): 554 nM
- AUC(0-inf) [11]: 330 µg·h/mL
- IC50 (A2780): 290 nM
- concentration at 7 h [12]: 63.6 µg/mL
- IC50 (NCI-H460): 330 nM
- IC50 (MIA PaCa-2): 320 nM
- Activity (Mus musculus [13]): Non-Toxic
- Ratio (Mus musculus [14]): 0.9
- Cmax [15]: 131 µg/mL
- Activity (HCT-116): Active
- Cmax/dose [16]: 1.4943 µg/mL
- AUC/dose [17]: 12800 ng·kg·h/mL/mg
- concentration at 7 h [18]: 57.3 µg/mL
- Ratio (Mus musculus [19]): 10
- Cmax [20]: 1.32 µg/mL
- IC50 (Jurkat): 500 nM
- MTD at 312 h [21]: 90 mg/kg
- bioavailability [22]: 48.4%
